Laboratory results taken from ChEMBL document CHEMBL4138055, “Determination and reduction of translocator protein (TSPO) ligand rs6971 discrimination” (Medchemcomm, 2017).

Experiments:
Homo sapiens = species: Homo sapiens; assay: Selectivity ratio of Ki for human TSPO A147T mutant to Ki for human wild type TSPO
Translocator protein [1] = biological target: T1, Translocator protein (Homo sapiens, UniProt P30536); assay: Displacement of [3H]PK11195 from human wild type TSPO expressed in HEK293T cell membranes after 90 mins by scintillation counting method
HEK-293T [2] = assay: Cytotoxicity against HEK293T cells expressing human wild type TSPO assessed as decrease in cell viability after 48 hrs by CellTiter blue assay; assay type: functional, cell-based
Procedure, shortened: (§1)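 Stable TSPO WT or A147T 293T cells at 8.75 × 10³ cells/well on poly-L-lysine-coated plates, exposed next day to vehicle or compound (1–100 μM) for 48 h. CellTiter Blue (resazurin to resorufin) added for 4 h at 37 °C, fluorescence read at Ex560/Em590 nm.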

HEK-293T [3] = assay: Cytotoxicity against HEK293T cells expressing human TSPO A147T mutant assessed as decrease in cell viability after 48 hrs by CellTiter blue assay; assay type: functional, cell-based; procedure, shortened: as §1
HEK-293T [4] = assay: Antiproliferative activity against HEK293T cells expressing human wild type TSPO after 48 hrs by BrdU incorporation assay; assay type: functional, cell-based
Procedure, shortened: (§2)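 293T cells stably expressing human TSPO WT or A147T (lentiviral, puromycin-selected) seeded at 8.75 × 10³ cells/well on poly-L-lysine-coated plates, treated next day with vehicle or compound (1–100 μM) for 48 h. BrdU added for 4 h at 37 °C, incorporation detected by ELISA, absorbance read at 450 nm.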

HEK-293T [5] = assay: Antiproliferative activity against HEK293T cells expressing human TSPO A147T mutant after 48 hrs by BrdU incorporation assay; assay type: functional, cell-based; procedure, shortened: as §2
[6] = Selectivity ratio of IC50 for HEK293T cells expressing human TSPO A147T mutant assessed as decrease in cell viability to IC50 for HEK293T cells expressing human wild type TSPO assessed as decrease in cell viability; assay type: functional
Translocator protein [7] = biological target: T1, Translocator protein; assay: Ratio of Ki for displacement of [3H]PK11195 from human brain TSPO isolated from low affinity binder patient to Ki for [3H]PK11195 from human brain TSPO isolated from high affinity binder patient
[8] = Selectivity ratio of IC50 for HEK293T cells expressing human TSPO A147T mutant assessed as decrease in cell proliferation to IC50 for HEK293T cells expressing human wild type TSPO assessed as decrease in cell proliferation; assay type: functional

T1 sequence (P30536 whole entry): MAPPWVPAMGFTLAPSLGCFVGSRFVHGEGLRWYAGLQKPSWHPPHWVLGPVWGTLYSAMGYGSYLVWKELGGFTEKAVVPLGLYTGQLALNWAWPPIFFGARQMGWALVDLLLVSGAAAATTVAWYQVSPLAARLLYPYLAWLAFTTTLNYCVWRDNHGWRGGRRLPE

Compound | Ratio Ki (Homo sapiens) | Ki (Translocator protein [1]) [µM] | IC50 (HEK-293T [2]) [µM] | IC50 (HEK-293T [3]) [µM] | IC50 (HEK-293T [4]) [µM] | IC50 (HEK-293T [5]) [µM] | Ratio IC50 [6] | Ratio Ki (Translocator protein [7]) | Ratio IC50 [8]
CCN(CC)C(=O)Cn1c2ccccc2c2cc(Br)ccc21 | 5.1 | 0.0315 |  |  |  |  |  |  | 
CCN(CC)C(=O)Cn1c2ccccc2c2cc(-c3ccccc3OC)ccc21 | 5.4 | 0.0254 |  |  |  |  |  |  | 
CCN(CC)C(=O)Cc1c(-c2ccc(OC)cc2)nn2c(C)cc(C)nc12 |  |  | > 100 | > 100 | > 100 | > 100 |  |  | 
CCN(Cc1ccccc1)C(=O)Cn1c(=O)n(C)c2cnc(-c3ccccc3)nc21 | 4.9 | 0.0064 | 29.5 | 26.2 | > 100 | > 100 | 0.9 | 12.6 | 
CCN(CC)C(=O)Cn1c2ccccc2c2cc(-c3ccccc3)ccc21 | 5.1 | 0.0316 | 23.7 | 22.9 | 50.5 | 47.1 | 1 |  | 0.9
CCN(CC)C(=O)Cn1c2ccccc2c2cc(-c3ccc(OC)cc3)ccc21 | 3.2 | 0.0289 |  |  |  |  |  |  | 
CCN(Cc1ccccc1)C(=O)Cn1c2ccccc2c2ccccc21 | 5 | 0.0916 | > 100 | > 100 | > 100 | > 100 |  |  | 
CCC(C)N(C)C(=O)c1cc2ccccc2c(-c2ccccc2Cl)n1 (centres undefined) [PK-11195] |  |  | 67.4 | 69.2 | > 100 | > 100 |  |  | 
CCN(Cc1ccccc1)C(=O)Cn1c2ccccc2c2cc(Br)ccc21 |  | 0.0543 |  |  |  |  |  |  | 
CCN(CC)C(=O)Cn1c2ccccc2c2ccccc21 | 5.9 | 0.0301 |  |  |  |  |  |  | 
